# Bioassay records as filed in PubChem.
# SMARCA2 act: SMARCA2 function activation, primary screen; AID 652017; MG213 cells, MMTV-luciferase reporter, dexamethasone, overnight; activation, % at 9.1 µM; 370,000 compounds, 1% hits; in the data active means activation above about 7.8%;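 further: 0% = vehicle wells and 100% = reference activator wells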
# Vif imaging: inhibitors of HIV Vif | inhibition, % at 7.49 µM | HEK293T cells, Vif self-association by quenched fluorescence, imaging, 24 h | 340,000 compounds, 0.35% hits; in the data active means inhibition above about 50%, passing the limit was not always enough
# H9c2 TAG inh: reduces triacylglycerol accumulation in H9c2 cells; Nile Red lipid (TAG) fluorescence; cells loaded with 200 µM oleic acid; inhibition, % at 12.5 µM; 230,000 compounds, 0.66% hits; AID 651582;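 active means pattern-corrected inhibition of lipid staining of at least 50% with the nuclear-stain viability signal not falling by more than 50%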;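 further: 0% = DMSO wells and 100% = triacsin C control wells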
# SR-BI DiI inh: mouse SR-BI HDL lipid transfer inhibition; Q61009; ldlA[mSR-BI] CHO cells, DiI-HDL uptake fluorescence, 3 h; inhibition, % at 12.5 µM; 320,000 compounds, 0.96% hits;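 active means mean replicate inhibition of at least 70% and a set share of replicates each scoring 70 or more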;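 further: 0% = median of neutral control wells and 100% = median of positive control wells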
# Target sequence (Q61009 whole entry, looked up): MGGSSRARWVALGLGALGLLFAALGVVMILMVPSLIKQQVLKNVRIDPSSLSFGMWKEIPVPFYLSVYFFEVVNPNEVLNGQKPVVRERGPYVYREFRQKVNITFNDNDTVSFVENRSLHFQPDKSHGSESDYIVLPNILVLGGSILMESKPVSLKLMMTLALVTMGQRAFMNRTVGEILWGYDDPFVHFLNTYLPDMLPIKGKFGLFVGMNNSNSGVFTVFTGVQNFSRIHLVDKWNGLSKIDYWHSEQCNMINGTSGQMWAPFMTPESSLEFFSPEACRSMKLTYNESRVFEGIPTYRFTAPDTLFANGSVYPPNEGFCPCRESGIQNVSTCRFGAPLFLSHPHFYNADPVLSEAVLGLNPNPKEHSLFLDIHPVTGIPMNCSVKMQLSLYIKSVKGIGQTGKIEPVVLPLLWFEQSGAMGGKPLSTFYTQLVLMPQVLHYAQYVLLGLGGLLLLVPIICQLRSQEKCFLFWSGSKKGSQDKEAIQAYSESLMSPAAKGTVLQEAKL
# SR-BI DiI-HDL act: SR-BI HDL lipid transfer activation; CHO ldlA[mSR-BI] cells, DiI-HDL uptake fluorescence, 3 h; 100 = double the neutral-control signal; activation, % at 12.5 µM; 320,000 compounds, 0.096% hits; AID 504775;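 active means mean replicate activation of at least 60% and every replicate at or above 60%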;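 further: 0% = median plate neutral-control signal and 100% = twice that signal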
#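 Test system: SR-BI-overexpressing, LDLR-lacking CHO cells. Measured by: DiI fluorescence, bottom read. Medium: Ham's F12 with 0.5% BSA, HEPES 25 mM, pH 7.4. Timing: 3 h uptake period with compound, 37 °C.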
# H9c2 TAG conf: triacylglycerol accumulation inhibition, confirmation; shares compounds with H9c2 TAG inh; H9c2 lipid accumulation, Nile Red fluorescence; cells loaded with 200 µM oleic acid; inhibition, % at 12.5 µM; 990 compounds, 71% hits; AID 651629;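 active means mean inhibition across replicates of 40% or more; inactive means mean inhibition below 40%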;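 further: plate controls were DMSO only wells for no effect and Triacsin C treated wells for full effect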
# Active calls of the source: *; / = no result shown. Sampled rows, rich in hits. Any-hit rate of the full collection: about 2.5%.
SMILES,SMARCA2 act,Vif imaging,H9c2 TAG inh,SR-BI DiI inh,SR-BI DiI-HDL act,H9c2 TAG conf
Cc1cccc2sc(NC(=O)CN(C)S(=O)(=O)c3ccc(Br)s3)nc12,0,-17,52*,7,-7,40
CCCCNc1ccc2c(c1)OC[C@@H](Cc1ccccc1)NS2(=O)=O,-5,/,/,/,/,/
CN(C)CCCn1c(=O)n(CCc2ccccc2)c(=O)c2c3c(sc21)CCCCC3,2,10,55*,-3,3,50*
Clc1cccc(Nc2nc(-c3ccncc3)nc3ccccc23)c1,-2,-7,67*,33,-33,52*
CCOc1ccc(CCNC(=O)CCc2nc(-c3ccc(C)cc3)no2)cc1OCC,1,-3,63*,29,-29,45*
COC(=O)C1=C(C)NC(C)=C(C(=O)OC)C(N2C(=O)CCC2=O)C1 (stereo not given),2,/,/,/,/,/
COc1ccc([N+](=O)[O-])cc1NC(=O)C(C)c1ccccc1 (stereo not given),1,-8,/,11,-11,/
COc1ccc(NC2=NC(=S)N(c3ccc(C)cc3)C23CCCCC3)cc1,4,8,57*,-16,16,30
O=C(Nc1ccc(/C=C/c2nc3ccccc3o2)cc1)c1c(F)cccc1F,4,-14,54*,61,-61,55*
O=C(Nc1ccc(-c2csc(Nc3cccc(C(F)(F)F)c3)n2)cc1)c1cc([N+](=O)[O-])cc(C(F)(F)F)c1,4,1,71*,92*,-92,68*
Cc1noc(C)c1C(=O)Nc1nnc(CC(C)C)s1,-2,-3,-10,-9,9,/
Fc1ccc(OCc2nc(-c3cccs3)no2)cc1,4,-6,-2,9,-9,/
CCCOc1ccc(F)cc1-c1cc(C(=O)NCc2cc(OC)cc(OC)c2)[nH]n1,-8,-10,54*,/,/,50*
COc1cc(/C=N/Nc2nncc3ccccc23)cc(OC)c1OC,3,-5,/,57,-57,/
O=C(Cc1n[nH]c(=O)c2ccccc12)OCC(=O)c1ccc2c(c1)OCCO2,1,15,81*,-24,24,56*
COC(=O)c1cc2c(c3c4cc(C)ccc4n(S(=O)(=O)c4cccc(C)c4)c13)C(=O)N(Cc1ccc(C(F)(F)F)cc1)C2,0,/,/,/,/,/
N#CC(C#N)=c1ccc2c(c1)N1C(c3ccccc3)=CC(c3ccccc3)C3CCCCC31N=2 (stereo not given),0,11,89*,67,-67,119*
CC(C)(C)c1ccc(/C=N/NC(=O)Cc2c[nH]c3ccccc23)cc1,-1,-18,58*,11,-11,42*
O=C(/C=C/Sc1ccc(C(F)(F)F)cn1)c1ccccc1,3,0,50*,-16,16,45*
CCCCCn1cc(CCC(=O)Nc2ccc(Oc3cccnc3)cc2)c2ccccc21,1,/,/,/,/,/
COc1cccc(C2c3c(C)nn(-c4ccc([N+](=O)[O-])cc4)c3N=C3C(=O)Nc4ccccc4N32)c1 (stereo not given),-2,-14,76*,54,-54,81*
COc1ccc(Cn2cc(COC(=O)N3CCCC3)nn2)cc1,-1,/,/,/,/,/
COC(=O)[C@]12C[C@H](CC(=O)N3CCC(c4ccccc4)CC3)C(=O)N(Cc3ccc4c(c3)OCO4)C1=C[C@H](C(C)(C)C)O[C@@H]2C,1,/,/,/,/,/
O=C(COCc1ccccc1)N1CCC(Oc2cccnc2)CC1,4,/,/,/,/,/
O=C(CCl)Nc1cc2[nH]c(=O)[nH]c2cc1Br,-6,18,51*,2,-2,69*
SMILES,SMARCA2 act,Vif imaging,H9c2 TAG inh,SR-BI DiI inh,SR-BI DiI-HDL act,H9c2 TAG conf
O=C(NCC1CCN(C(=O)C(=O)c2cccs2)CC1)c1ccc2ccccc2c1,4,/,/,/,/,/
O=C(N/N=C/c1cc2c(cc1Cl)OCO2)c1ccncc1,-3,-4,/,29,-29,/
COc1ccccc1-c1cccc2[nH]c3c(c12)CCN1C(=O)[C@H]2[C@H](C)ON(C)[C@H]2C[C@@H]31,5,/,/,/,/,/
Cc1ccc(Oc2ccc(S(=O)(=O)N3CCOCC3)cc2C(N)=O)c(-n2nc3ccccc3n2)c1,2,3,50*,-22,22,46*
CC1(Cc2ccc(Cl)c(Cl)c2)C(=O)Nc2ccc(S(=O)(=O)NC3CCCCC3)cc21 (stereo not given),-8,/,15,/,/,/
COC(=O)Cn1c(=NC(=O)c2cc(OC)cc(OC)c2)sc2cc(OC)ccc21,0,2,5,62,-62,/
CCn1c2c(n(C(C)=O)c1=O)C=C(C(=O)N1CCCC1)C(C)C(c1ccccc1)=C2 (stereo not given),-1,/,/,/,/,/
CCOc1ccccc1NC(=O)C1CCN(C(=O)NCc2ccccc2)CC1,-2,2,63*,52,-52,47*
COc1ccc(NC(=O)C2Cc3c(-c4cccc(C(C)=O)c4)ccnc3O2)cc1 (stereo not given),0,41,54*,/,/,38
COc1ccc(NC(=O)C(NC(=O)Cc2cccs2)c2ccccc2)cc1 (stereo not given),-2,5,/,-2,2,/
CC(C)c1cccc(C(C)C)c1OC(=O)[C@H]1OC(c2ccc(Br)cc2)=C[C@@H]1c1ccc(Br)cc1,0,18,59*,37,-37,23
COC(=O)Cc1nnn2c1[C@H](C)[C@@H](OC)c1ccccc1-2,-1,/,/,/,/,/
CC(C)C[C@H]1C(=O)N2CCC[C@H]2[C@]2(O)O[C@](NC(=O)C3C=C4c5cccc6[nH]c(Br)c(c56)C[C@H]4N(C)C3)(C(C)C)C(=O)N12 (stereo not given in full),-1,-5,56*,4,-4,92*
Cc1ccnc(N2CCC(C(=O)Nc3ccc(Oc4ccccc4)cc3)CC2)n1,0,8,52*,10,-10,14
COc1ccc(C(=O)CCC(=O)NCCc2c[nH]c3ccccc23)cc1OC,-2,9,/,-3,3,/
Clc1ccccc1C1Nc2cccc3cccc(c23)N1,1,10,/,-10,10,/
